Published values gathered from unrelated publications.
Compare with care: the assays were run in different laboratories.
CASP9: Caspase-9 (CASP9, Homo sapiens, UniProt P55211)
PPARA: Peroxisome proliferator-activated receptor alpha (PPARA, Homo sapiens, UniProt Q07869)

With `COc1cc(Nc2ncc(F)c(Nc3ccc4c(n3)NC(=O)C(C)(C)O4)n2)cc(OC)c1OC` the inhibition was 84% (Serine/threonine-protein kinase NIM1 (NIM1K, Homo sapiens, UniProt Q8IY84); binding, competition with immobilised ligand; 10 µM).
The inhibition of `CCOC(=O)c1ccc(OC(=O)CCCCCNC(=N)N)cc1` is reported as 0% (Ubiquitin carboxyl-terminal hydrolase 7 (USP7, Homo sapiens, UniProt Q93009); enzyme activity, inhibitor; 10 µM).
`Clc1cccc(-c2c[nH]c3nccc(N4CCOCC4)c23)c1` has a ΔTm of > 7.4 °C (Serine/threonine-protein kinase 4 (STK4, Homo sapiens, UniProt Q13043); thermal stability, DSF).
The inhibition of `COC(=O)CC[C@H](NC(=O)[C@H](CC(C)C)NC(=O)OCc1ccccc1)C(=O)N[C@@H](Cc1cnc[nH]1)C(=O)N[C@@H](CC(=O)OC)C(=O)CF` is reported as 50% (CASP9; enzyme activity, inhibitor; 1 µM).
`O=C(Nc1cccnn1)N1CCN([C@@H]2CCOc3cc(C(F)(F)F)ccc32)CC1` gave an inhibition of -62% (Corticotropin-releasing factor receptor 1 (CRHR1, Homo sapiens, UniProt P34998); ligand displacement; 20 µM).
`CN[C@@H](C)C(=O)N[C@@H](CNC(=O)c1ccc(S(=O)(=O)F)c(OC)c1)C(=O)N1CCC[C@H]1C(=O)N[C@@H]1CCc2c(F)cccc21` gave a kinact of 0.0258 s⁻¹ (E3 ubiquitin-protein ligase XIAP, BIR3 (XIAP, Homo sapiens, UniProt P98170); enzyme activity, inhibitor).
`O=S(=O)(O)C(F)(F)C(F)(F)C(F)(F)C(F)(F)C(F)(F)C(F)(F)F` has an Emax of 67% (PPARA; reporter gene, agonist, luciferase; COS-7).
`CN1CCN(c2ccc(Nc3nccc(-c4ccccc4)n3)cc2C(F)(F)F)CC1` gave a remaining binding of 13% (Calcium-dependent protein kinase 1 (CDPK1, Plasmodium falciparum, UniProt P62344); binding; 10 µM).
`COc1ncccc1-c1cnn2ccc(N3CCN(C(=O)OC(C)C)CC3)nc12` gave a remaining binding of 49% (Mitogen-activated protein kinase kinase kinase 1 (MAP3K1, Homo sapiens, UniProt Q13233); binding, competition with immobilised ligand; 1 µM).
`C#Cc1n[nH]c2c(-c3cn([C@@H](C)c4ccccn4)c(=O)[nH]c3=O)cc(F)cc12` has an inhibition of 4.2% (Eukaryotic elongation factor 2 kinase (EEF2K, Homo sapiens, UniProt O00418); enzyme activity, inhibitor; 0.1 µM).
`Cc1ncc(C)n2nc(/C=C/c3nc(N4CCCC4)cc(N4CCOCC4)n3)nc12` has an inhibition of 11% (CASP9; enzyme activity, inhibitor; 10 µM).
`O=S(=O)(O)C(F)(F)C(F)(F)OC(F)(C(F)(F)F)C(F)(F)OC(F)C(F)(F)F` (stereo not drawn) gave an Emax of 28% (PPARA; reporter gene, agonist, luciferase).
`Cc1nn(C)cc1-c1nc2c(N3CCN(Cc4ccc(Cl)cc4)CC3)c(Cl)cnc2[nH]1` gave a remaining binding of 100% (Cyclin-dependent kinase-like 1 (CDKL1, Homo sapiens, UniProt Q00532); binding, competition with immobilised ligand; 1 µM).
The remaining binding of `Nc1ncc(-c2nc(N3CCOCC3)nc(N3CCOCC3)n2)c(C(F)F)n1` is reported as 100% (Hepatocyte growth factor receptor (MET, Homo sapiens, UniProt P08581, M1250T); cell-free assay, competition with immobilised ligand; 10 µM).
`O=C(O)C(F)(F)C(F)(F)C(F)(F)C(F)(F)C(F)(F)C(F)(F)F` gave an Emax of 113% (PPARA; reporter gene, agonist, luciferase; COS-7).
